This excerpt belongs to a sample that is enriched for hits.
PostGolgi ctrl = inhibits growth of the yeast control strain; 98,000 tested, 5% active; efflux-deficient yeast background strain, growth absorbance A615, 16 h; AID 738; inhibition, % at 10 µM
Yeast lifespan up = extends the lifespan of yeast; 130,000 tested, 0.68% active; AID 775; inhibition of the nicotinamide effect, % at 10 µM; S. cerevisiae growth with nicotinamide, OD615; deaD strain in restrictive glucose medium;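 active means inhibition above a set limit, placed 3 SD over the median of all compounds, cut at about 26% in these data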
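Buffer or medium: CSMM-D glucose medium, restrictive; test system: modified budding yeast, DeaD strain; compound: single dose 10 µM compound, 0.25% DMSO; schedule: culture preincubation 4 h, compound exposure 48 h, both 30 °C; detection: optical density (absorbance) at 615 nm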
PostGolgi yeast = growth inhibition of a yeast mutant, post-Golgi transport screen; AID 739; inhibition, % at 10 µM; 98,000 tested, 0.9% active; post-Golgi transport phenotypic cell assay;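 further: yeast cells grown in 1536-well plates; yeast grown about 18 h at 30C before absorbance read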
BB579 growth dn = reduces growth of yeast BB579 in restrictive medium | AID 804 | S. cerevisiae BB579 growth, OD615, 48 h | inhibition, % at 10 µM | 140,000 tested, 0.51% active;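 active means inhibition above a set limit, 3 SD over the mean compound inhibition, cut at about 44% in these data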
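System: DeaD yeast strain BB579; buffer or medium: CSMM-D dextrose restrictive medium; technique: OD at 615 nm; schedule: 4 h cell preincubation, 48 h compound exposure, 30 °C humidified; doses: single 10 µM dose; controls: amphotericin B 10 µg/mL, positive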
Large screens that a line does not name were inactive. Unless noted, no stated cut-off is given here; in the data, active means inhibition above about 30%; inactive means the rest.

CCC1(C)C(Nc2c(C)cccc2C)=NC(=S)N1c1ccc(NC(C)=O)cc1 (configuration not stated)	none (no result: PostGolgi ctrl, PostGolgi yeast)
O=C(NCc1ccco1)c1cc(C(=O)C2CCCCC2)c[nH]1	Yeast lifespan up 96
CNC(=O)N(C1=NCC(C)(C)S1)c1ccc(F)c(Cl)c1	none
COc1cc2c(cc1OC)C(c1ccc(-c3cc(Cl)ccc3Cl)o1)=NCC2	PostGolgi ctrl 52
COc1ccc(-n2nc([N+](=O)[O-])c(=NCCc3ccc(Cl)cc3)n2O)cc1	PostGolgi ctrl 40.3
CCN(c1ccc(NC(=O)COC(=O)c2ccc(S(=O)(=O)N3CCCC3)cc2)cc1)C(C)C	none
COC(=O)c1ccc(/C=N\NC(=O)c2ccc(C)cc2Cl)cc1	none
CCOC(=O)CN1C(c2ccc(O)cc2)Nc2ccc(Br)cc2C1c1ccccc1 (configuration not stated)	none (no result: PostGolgi ctrl, PostGolgi yeast)
CCOC(=O)C1C(=O)NC(SCC(=O)OC)=C(C#N)C1c1ccccc1OCC (configuration not stated)	none
COC(=O)c1ccccc1NC(=O)CN(c1ccc(OC)cc1)S(C)(=O)=O	none (no result: PostGolgi ctrl, Yeast lifespan up, PostGolgi yeast)
O=C(Nc1cc(C(F)(F)F)ccc1N1CCCC1)c1cccnc1	none
CCCCOC(=O)C(C#N)c1nc2ccccc2nc1N1CCOCC1 (configuration not stated)	PostGolgi ctrl 37
Clc1ccc(-c2nnc3sc(Cc4cccs4)nn23)c(Cl)c1	PostGolgi ctrl 50.1
Cc1cccc(-c2nnc(SCC(=O)Nc3cccc(C(=O)N4CCOCC4)c3)n2C)c1	none (no result: PostGolgi ctrl, PostGolgi yeast)
C/C(=N\NC(=S)Nc1cc(S(=O)(=O)N2CCOCC2)ccc1Cl)c1ccccc1F	none (no result: PostGolgi ctrl, PostGolgi yeast)
CCOC(=O)c1ccc(N=c2sc(C(=O)OC)cc(=O)n2-c2ccc(C(=O)OCC)cc2)cc1	none (no result: PostGolgi ctrl, PostGolgi yeast)
Cc1ccc(Nc2nc(CSc3nnnn3-c3ccccc3)cs2)cc1	PostGolgi ctrl 34
CCOC(=O)c1cnc2c(C#N)c(C)nn2c1-c1ccccc1	PostGolgi ctrl 32
CC(=O)Nc1ccc(OCC(O)Cn2c3ccccc3c3ccccc32)cc1 (configuration not stated)	none (no result: PostGolgi ctrl, PostGolgi yeast)
O=C(Nc1nnc(-c2cccs2)o1)c1cccc(Oc2ccccc2)c1	PostGolgi yeast 34.1
CCOC(=O)/C=C1\SCC(=O)N1CCOc1cccc(Br)c1	none
Cc1cc(C)n(-c2nc3ccccc3nc2N2CCCCCC2)n1	PostGolgi ctrl 39
CCCCC(=O)NC(Nc1cc(C)ccn1)(C(=O)OCC)C(F)(F)F (configuration not stated)	none
O=C(Nc1ccc2snnc2c1)Nc1cccc2ccccc12	PostGolgi ctrl 49
CCOC(=O)C1=C(C)NC(=O)C(C(N)=O)C1c1ccccc1 (configuration not stated)	PostGolgi ctrl 33.4
CC(C)(C)c1ccc(C(=O)NNC(=O)Cc2cccc3ccccc23)cc1	PostGolgi ctrl 40
COc1ccc(Br)cc1/C=C/C(=O)Nc1ccc2ccccc2c1	none (no result: PostGolgi ctrl, PostGolgi yeast)
COC(=O)c1cc(OC)c(OC)cc1NC(=O)c1c(-c2ccccc2Cl)noc1C	PostGolgi ctrl 37
COc1ccc(C2C(C#N)=C(/N=C/N3CCN(C)CC3)OC3=C2C(=O)CC(C)(C)C3)cc1OC (configuration not stated)	none
Cc1ccccc1-c1cc(-c2ccccc2O)n[nH]1	PostGolgi ctrl 52
Cc1noc(C)c1CSc1nc2sc(C)c(C)c2c(=O)n1-c1ccccc1	none
Clc1cc(Br)ccc1OCCOCCN1CCOCC1	PostGolgi yeast 53
COc1cccc(-c2nnc3n2N=C(c2cc(OC)ccc2OC)CS3)c1	PostGolgi ctrl 37
COc1ccc(NC(=O)c2cc3n(n2)C(C(F)(F)F)CC(c2ccc4c(c2)OCO4)N3)cc1OC (configuration not stated)	none
CSc1nc(N2CCOCC2)c2c3c(sc2n1)CCCC3	PostGolgi ctrl 36
O=C(NCCSCc1ccccc1)c1ccc(C2SCC(=O)N2Cc2ccccc2)cc1 (configuration not stated)	none
O=S(=O)(NC12CC3CC(CC(C3)C1)C2)c1ccc(F)cc1	PostGolgi ctrl 31
Cc1cc(/C=N/n2cnnc2)c(C)n1-c1ccc(OCc2ccc(Cl)cc2)cc1	PostGolgi ctrl 77.6
COc1ccccc1N1CCN(C2CCN(C(=O)c3cc(OC)c(OC)c(OC)c3)CC2)CC1	PostGolgi yeast 36
COc1cc(OC)cc(C(=O)Nc2cc(NC(=O)c3ccco3)ccc2OC)c1	none
O=C(Nc1nc(COc2ccccc2)cs1)C12CC3CC(CC(C3)C1)C2	PostGolgi ctrl 37.0
Brc1ccc(CSc2nnc(-c3cnccn3)n2Cc2ccco2)cc1	PostGolgi ctrl 38
C(=N\n1cnnc1)/c1ccc(OCc2ccccc2)cc1	none
CCOC(=O)c1c(NC(=O)Cc2cccs2)sc(C(=O)NC2CCCCC2)c1C	none
Cn1c(=O)c2c(SCc3ccccn3)nc(CC(C)(C)C)nc2n(C)c1=O	PostGolgi ctrl 34.1
CN1C(=O)C(C(=O)Nc2ccccc2F)c2ccccc21 (configuration not stated)	Yeast lifespan up 45 (no result: PostGolgi ctrl, PostGolgi yeast)
CCOc1ccc(S(=O)(=O)c2c(C(=O)c3ccccc3)cnc3cc4c(cc23)OCCO4)cc1	none (no result: PostGolgi ctrl, PostGolgi yeast)
CCC(C(=O)Nc1nnc(-c2ccco2)s1)c1ccccc1 (configuration not stated)	none
Cc1cccc(NC(=O)c2cc3n(n2)C(C(F)(F)F)CC(c2ccc4c(c2)OCO4)N3)c1 (configuration not stated)	PostGolgi ctrl 58
Oc1c(N=Nc2ccccn2)ccc2ccccc12	BB579 growth dn 95.9
CCc1nnc(NC(=O)CSc2nnc3ncccn23)s1	none
COc1ccc(S(=O)(=O)NCc2ccco2)c2ccccc12	PostGolgi ctrl 34
COc1cc(-c2cc(OC)c3c(C)oc(C)c3c(=O)c2)ccc1O	PostGolgi ctrl 45
O=C(Nc1ccc2snnc2c1)N1CCN(c2ccccc2)CC1	none (no result: PostGolgi ctrl, Yeast lifespan up, PostGolgi yeast)
CCOc1nc(Nc2ccc(OC)c(Cl)c2)nc(OCC)n1	PostGolgi ctrl 35.7
CO/N=C/NC(=O)NOCc1ncc(C(F)(F)F)cc1Cl	none
O=C(Nc1nnc(-c2cccs2)o1)c1cc(-c2ccccc2)nc2ccccc12	none (no result: PostGolgi ctrl, PostGolgi yeast)
Cc1[nH]c2c(C)cccc2c1CCNC(=O)c1ccc2c(c1[N+](=O)[O-])C(=O)c1ccccc1C2=O	PostGolgi ctrl 40
CCc1ccc(C(=O)Cn2ncc(Cl)c(Cl)c2=O)cc1	none
Fc1ccccc1CNCCC(Cc1ccccc1)c1ccc2c(c1)OCO2 (configuration not stated)	none (no result: PostGolgi ctrl, PostGolgi yeast)
COc1ccc(-c2nc3c(c(=O)[nH]c(=O)n3Cc3ccccc3)n2C)cc1	none
CCc1c(C(=O)Nc2cc(C)ccc2OC)[nH]c(C)c1C(C)=O	PostGolgi ctrl 55
CCOC(=O)C1C(=O)NC(SCC(=O)Nc2nccs2)=C(C#N)C1c1ccccc1OCC (configuration not stated)	Yeast lifespan up 27
Cc1onc(-c2ccccc2Cl)c1C(=O)Nc1nnc(-c2ccc(Cl)cc2Cl)s1	none
COc1cccc2c1nc(C)c1cc(C)oc12	PostGolgi ctrl 31
Cc1ccc(C=NCc2ccncc2)c(O)c1	none
CCc1cccc(NC(=O)CS(=O)Cc2nc(-c3ccc(C)cc3)oc2C)c1 (configuration not stated)	PostGolgi ctrl 34
Cc1cc2occ(CC(=O)NCc3cccs3)c2cc1C(C)C	none (no result: PostGolgi ctrl, PostGolgi yeast)
CCOc1ccc(-c2nc(C#N)c(NCc3ccc4c(c3)OCO4)o2)cc1	none
CCCC(=NCCc1c(C)[nH]c2ccccc12)C1=C(O)CC(c2ccccc2)CC1=O (configuration not stated)	none (no result: PostGolgi ctrl, PostGolgi yeast)
CCCC[n+]1c(-c2ccc(Cl)cc2Cl)csc1Nc1ccccc1	Yeast lifespan up 32 (no result: PostGolgi ctrl, PostGolgi yeast)
COc1ccc(CCN(C)C(=O)c2ccc(S(=O)(=O)NCc3ccco3)cc2)cc1OC	none (no result: PostGolgi ctrl, PostGolgi yeast)

Assay outcomes as filed in PubChem.
